According to ChEMBL document CHEMBL1806459, “Discovery of N-(1-ethylpropyl)-[3-methoxy-5-(2-methoxy-4-trifluoromethoxyphenyl)-6-methyl-pyrazin-2-yl]amine 59 (NGD 98-2): an orally active corticotropin releasing factor-1 (CRF-1) receptor antagonist” (J Med Chem, 2011):
Each block holds one compound with its values, some of them ahead of it.

How the values were obtained:
[1] = Drug uptake in rat adipose tissue assessed as radioactivity of labeled compound; assay type: ADME, tissue-based; details: in vivo
[2] = Oral bioavailability in rat; assay type: ADME, organism-based; details: in vivo
Summary of the method: (§1)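 Rat pharmacokinetics: compounds given iv (1 or 3 mg/kg) and po (5 or 10 mg/kg) in 2% Vitamin E TPGS (tocopheryl polyethylene glycol 1000 succinate). Plasma sampled over 24 h for Cmax, Tmax, AUC0–24 h, T1/2, clearance, Vss and oral bioavailability. Brain to plasma ratio also measured.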

[3] = Clearance in rat at 5 mg/kg, po; assay type: ADME, organism-based; design: dose 5 mg/kg, route oral; details: in vivo
[4] = Ratio of drug level in brain to plasma of rat at 3 mg/kg, iv; assay type: ADME, organism-based; design: dose 3 mg/kg, route intravenous; details: read-out: BPR; summary of the method: as §1
[5] = Clearance in rat at 3 mg/kg, iv; assay type: ADME, organism-based; design: dose 3 mg/kg, route intravenous; details: in vivo
Summary of the method: (§2)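 Rat PK with paired iv and oral dosing, vehicle 2% Vitamin E TPGS. Clearance and Vss from the iv arm; oral bioavailability F from comparing exposure after oral and iv doses.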

[6] = Oral bioavailability in rat at 5 mg/kg; assay type: ADME, organism-based; details: in vivo; summary of the method: as §1
[7] = Cmax in rat at 3 mg/kg, iv; assay type: ADME, organism-based; design: dose 3 mg/kg, route intravenous; details: in vivo
Summary of the method: (§3)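 Rat PK, intravenous arm of a paired iv/po study. Dosed in 2% Vitamin E TPGS (tocopheryl polyethylene glycol 1000 succinate). Parameters derived from plasma: Cmax, AUC0–24 h, terminal T1/2.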

[8] = Tmax in rat at 5 mg/kg, po; assay type: ADME, organism-based; design: dose 5 mg/kg, route oral; details: in vivo; summary of the method: as §1
[9] = AUC (0 to 24 hrs) in rat at 3 mg/kg, iv; assay type: ADME, organism-based; design: time < 24 hr, dose 3 mg/kg, route intravenous; details: plasma; summary of the method: as §3
[10] = AUC (0 to 24 hrs) in rat at 5 mg/kg, po; assay type: ADME, organism-based; design: time < 24 hr, dose 5 mg/kg, route oral; details: plasma
[11] = Half life in rat at 3 mg/kg, iv; assay type: ADME, organism-based; design: dose 3 mg/kg, route intravenous; details: in vivo; summary of the method: as §3
[12] = biological target: T1, Corticotropin-releasing factor receptor 1 (Homo sapiens, UniProt P34998); test: Displacement of [125I]-sauvagine from human CRF-1 receptor expressed in human IMR-32 cells after 2 hrs by scintillation counting; assay type: cell-based
T1 sequence (P34998 whole entry): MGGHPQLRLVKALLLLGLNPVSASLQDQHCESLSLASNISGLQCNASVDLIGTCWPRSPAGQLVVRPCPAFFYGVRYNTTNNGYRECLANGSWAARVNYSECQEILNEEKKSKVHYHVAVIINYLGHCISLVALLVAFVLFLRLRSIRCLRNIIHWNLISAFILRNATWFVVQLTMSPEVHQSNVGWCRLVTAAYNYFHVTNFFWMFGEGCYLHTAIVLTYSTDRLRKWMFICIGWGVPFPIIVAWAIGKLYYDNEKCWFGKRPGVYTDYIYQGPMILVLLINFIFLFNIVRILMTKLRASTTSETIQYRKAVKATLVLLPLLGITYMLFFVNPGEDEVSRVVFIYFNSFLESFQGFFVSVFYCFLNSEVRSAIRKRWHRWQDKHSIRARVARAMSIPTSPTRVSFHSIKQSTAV
Summary of the method: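 Competition binding against 125I-sauvagine on membrane preparations from IMR-32 human neuroblastoma cells, which express CRF-1 endogenously. Modified from a published method.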

Rattus norvegicus = test: Volume of distribution at steady state in rat at 5 mg/kg, po; assay type: ADME, organism-based; design: dose 5 mg/kg, route oral; details: in vivo; summary of the method: as §1
[13] = Half life in rat at 5 mg/kg, po; assay type: ADME, organism-based; design: dose 5 mg/kg, route oral; details: in vivo
[14] = Tmax in rat at 3 mg/kg, iv; assay type: ADME, organism-based; design: dose 3 mg/kg, route intravenous; details: in vivo; summary of the method: as §1
[15] = Half life in human microsomes; assay type: ADME, Microsome
Summary of the method: (§4)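 Stability in human or rat liver microsomes; half-life (T1/2, min) of compound turnover reported.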

[16] = Cmax in rat at 5 mg/kg, po; assay type: ADME, organism-based; design: dose 5 mg/kg, route oral; details: in vivo
[17] = Bioavailability in rat at 3 mg/kg, […]; assay type: ADME, organism-based; details: in vivo; summary of the method: as §2
[18] = Ratio of drug level in brain to plasma of rat at 5 mg/kg, po; assay type: ADME, organism-based; design: dose 5 mg/kg, route oral; details: read-out: BPR; summary of the method: as §1
[19] = Volume of distribution at steady state in rat at 3 mg/kg, iv; assay type: ADME, organism-based; design: dose 3 mg/kg, route intravenous; details: in vivo, read-out: Vdss; summary of the method: as §1
[20] = Half life in rat microsomes; assay type: ADME, Microsome; summary of the method: as §4

Drug uptake [1]: Active
Structure (SMILES): CCC(CC)Nc1nc(C)c(-c2ccc(OC(F)(F)F)cc2O[14CH3])nc1OC

bioavailability [2]: 6%
Structure (SMILES): CCC(CC)Oc1c(C)nc(-c2c(OC)cc(Cl)cc2OC)nc1OC

CL/F [3]: 16 mL/min/kg
Kp [4]: 2.5
clearance [5]: 16 mL/min/kg
bioavailability [6]: 83%
Cmax [7]: 627 ng/mL
Tmax [8]: 1.3 h
AUC(0-t) at 24 h [9]: 4310 ng·h/mL
AUC(0-t) at 24 h [10]: 4310 ng·h/mL
half-life [11]: 4.9 h
Ki [12]: 4.1 nM
Vdss (Rattus norvegicus): 6.5 L/kg
half-life [13]: 4.9 h
Tmax [14]: 1.3 h
half-life [15]: 0.283 h
Cmax [16]: 627 ng/mL
bioavailability [17]: 83%
Kp [18]: 2.5
Vd [19]: 6.5 L/kg
half-life [20]: 4.2 min
Structure (SMILES): CCc1nc(-c2ccc(Cl)cc2Cl)c(CC)nc1NC(CC)CC
